# In ChEMBL document CHEMBL1132240, “Design and synthesis of modified quinolones as antitumoral acridones” (J Med Chem, 1999):
# Columns and labels:
# P388 [1] = assay: Cytotoxic activity Murine Lymphocytic Leukemia P388 Concentration of agent required to reduce cell viability by 90%; assay type: functional; conditions: Mus musculus
# Outline: (§1)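 Modified MTT assay. Cells seeded per well with graded drug: CHO 2.5 × 10^3, B16 5 × 10^3, P388 and LLC 10^4, HL-60 and LoVo 5 × 10^4. After 68 h, MTT (2.5 mg/mL) added for 4 h at 37 °C. Formazan dissolved in DMSO and A550 read. Inhibition taken as fractional A550 decrease vs control. IC50/IC90 from Chou's median-effect equation.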
# HL-60 [2] = assay: Cytotoxic activity against Human promyelocytic Leukemia HL-60 Concentration of agent required to reduce cell viability by 50%; assay type: functional, cell-based; outline: as §1
# P388 [3] = assay: Cytotoxic activity against Murine Lymphocytic Leukemia P388 Concentration of agent required to reduce cell viability by 50%; assay type: functional, cell-based; conditions: Mus musculus; outline: as §1
# HL-60 [4] = assay: Cytotoxic activity against Human promyelocytic Leukemia HL-60 Concentration of agent required to reduce cell viability by 90%; assay type: functional; outline: as §1
# B16 [5] = assay: Cytotoxic activity against solid tumor, B16 (murine melanoma) Concentration of agent required to reduce cell viability by 50%; assay type: functional, cell-based; conditions: Mus musculus; outline: as §1
# [6] = test system: Lewis lung carcinoma cell line; assay: Cytotoxic activity against solid tumor LLC(Lewis lung carcinoma), concentration of agent required to reduce cell viability by 50%; assay type: functional, cell-based; conditions: Mus musculus; outline: as §1
# CHO [7] = assay: Cytotoxic activity against solid tumor, CHO (Chinese hamster ovaric carcinoma) Concentration of agent required to reduce cell viability by 90%; assay type: functional; conditions: Cricetulus griseus; outline: as §1
# LoVo [8] = assay: Cytotoxic activity against solid tumor, LoVo, (human colon adenocarcinoma) Concentration of agent required to reduce cell viability by 90%; assay type: functional; outline: as §1
# CHO [9] = assay: Cytotoxic activity against solid tumor, CHO (Chinese hamster ovaric carcinoma) Concentration of agent required to reduce cell viability by 50%; assay type: functional, cell-based; conditions: Cricetulus griseus; outline: as §1
# B16 [10] = assay: Cytotoxic activity against solid tumor, B16 (murine melanoma) Concentration of agent required to reduce cell viability by 90%; assay type: functional; conditions: Mus musculus; outline: as §1
# [11] = test system: Lewis lung carcinoma cell line; assay: Cytotoxic activity against solid tumor LLC(Lewis lung carcinoma), concentration of agent required to reduce cell viability by 90%; assay type: functional; conditions: Mus musculus; outline: as §1
# LoVo [12] = assay: Cytotoxic activity against solid tumor, LoVo, (human colon adenocarcinoma) Concentration of agent required to reduce cell viability by 50%; assay type: functional, cell-based; outline: as §1
# P388 [13] = assay: Cytotoxic activity against murine lymphocytic leukemia P388 concentration of agent required to reduce cell viability by 90%; assay type: functional; conditions: Mus musculus; outline: as §1
# P388 [14] = assay: Cytotoxic activity against murine lymphocytic leukemia P388 concentration of agent required to reduce cell viability by 50%; assay type: functional, cell-based; conditions: Mus musculus; outline: as §1
# HL-60 [15] = assay: Cytotoxic activity against human promyelocytic leukemia HL-60 concentration of agent required to reduce cell viability by 90%; assay type: functional; outline: as §1
# HL-60 [16] = assay: Cytotoxic activity against human promyelocytic leukemia HL-60 concentration of agent required to reduce cell viability by 50%; assay type: functional, cell-based; outline: as §1
# P388 [17] = assay: In vivo antitumor activity against Murine P388 Leukemia at 6.67 mg/kg dose;(Median survival time of treated mice)/(median survival time of controls) x100; assay type: functional, Mus musculus
# Outline: (§2)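 Female BD2F1 mice (8 weeks, 20-22 g), eight per group, given 10^5 P388 cells ip on day 0. From 24 h later, drug was given ip once daily for 9 days as a micronized suspension in 0.5% carboxymethylcellulose. Deaths were recorded daily over a 33-day study. %T/C = median survival time of treated / median survival time of controls × 100; >125 taken as significant.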
# HL-60 [18] = assay: Relative cytotoxicity against Human promyelocytic Leukemia(HL-60) cells; Value is in range, activity expressed as IC90; assay type: functional
# Outline: (§3)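 Second-stage assay on HL-60 (5 × 10^4/well) and soybean-agglutinin-negative mononuclear marrow cells (5 × 10^5/well) from six healthy donors. Four wells per concentration, 48 h at 37 °C, then [125I]iododeoxyuridine plus fluorodeoxyuridine for 18 h. Inhibition from fractional uptake decrease; IC50/IC90 by median-effect equation. Ranges are antilog(mean log ± 2SD); ratios use mean antilogs.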
# Homo sapiens [19] = species on record: Homo sapiens; assay: Relative cytotoxicity against Human bone marrow samples; Value is in range, activity expressed as IC50; assay type: functional; outline: as §3
# Homo sapiens [20] = species on record: Homo sapiens; assay: Relative cytotoxicity against Human bone marrow samples; Value is in range, activity expressed as IC90; assay type: functional; outline: as §3
# P388 [21] = assay: In vivo antitumor activity against Murine P388 Leukemia at 60 mg/kg dose;(Median survival time of treated mice)/(median survival time of controls) x100; assay type: functional, Mus musculus; outline: as §2
# [22] = Ratio of antilog(mean log IC90 in bone marrow sample) and antolog(mean log IC90) in HL-60); assay type: functional; outline: as §3
# HL-60 [23] = assay: Relative cytotoxicity against Human promyelocytic Leukemia(HL-60) cells; Value is in range, activity expressed as IC50; assay type: functional, cell-based; outline: as §3
# [24] = Ratio of antilog(mean log IC50 in bone marrow sample) and antolog(mean log IC90) in HL-60); assay type: functional; outline: as §3
# [25] = Ratio of antilog(mean log IC50 in bone marrow sample) and antolog(mean log IC50) in HL-60); assay type: functional; outline: as §3
# P388 [26] = assay: In vivo antitumor activity against Murine P388 Leukemia at 20 mg/kg dose;(Median survival time of treated mice)/(median survival time of controls) x100; assay type: functional, Mus musculus; outline: as §2
smiles,measurement,setting,value
CCN(CC)CCn1c2cc(N3CCCC3)c(N)cc2c(=O)c2c(O)cc(O)cc21,IC90,P388 [1],21 µM
same,IC50,HL-60 [2],96 µM
same,IC50,P388 [3],9.7 µM
same,IC90,HL-60 [4],> 100 µM
CCN(CC)CCn1c2cc(OC)c(N)cc2c(=O)c2c(O)cc(O)cc21,IC90,P388 [1],5.9 µM
same,IC50,B16 [5],3.4 µM
same,IC50,[6],10 µM
same,IC90,CHO [7],20 µM
same,IC90,LoVo [8],36 µM
same,IC50,CHO [9],5.6 µM
same,IC90,B16 [10],11 µM
same,IC50,HL-60 [2],8.2 µM
same,IC90,[11],32 µM
same,IC50,P388 [3],2.8 µM
same,IC90,HL-60 [4],27 µM
same,IC50,LoVo [12],11 µM
CCN(CC)CCn1c2cc(O)c(N)cc2c(=O)c2c(O)cc(O)cc21,IC90,P388 [1],56 µM
same,IC50,HL-60 [2],> 100 µM
same,IC50,P388 [3],26 µM
same,IC90,HL-60 [4],> 100 µM
CCn1c2cc(N3CCSCC3)c(N)cc2c(=O)c2c(O)cc(O)cc21,IC90,P388 [1],> 100 µM
same,IC50,P388 [3],> 100 µM
CCN(CC)CCn1c2cc(N3CCSCC3)c(N)cc2c(=O)c2c(O)cc(O)cc21,IC90,P388 [1],19 µM
same,IC50,P388 [3],8.8 µM
CCn1c2cc(Cl)c(N)cc2c(=O)c2c(O)cc(OC)cc21,IC90,P388 [13],> 100 µM
same,IC50,P388 [14],16 µM
CCN(CC)CCn1c2cc(NC)c(N)cc2c(=O)c2c(O)cc(O)cc21,IC90,P388 [1],7 µM
same,IC50,B16 [5],3.8 µM
same,IC50,[6],23 µM
same,IC90,CHO [7],36 µM
same,IC90,LoVo [8],44 µM
same,IC50,CHO [9],8.2 µM
same,IC90,B16 [10],24 µM
same,IC50,HL-60 [2],9.7 µM
same,IC90,[11],64 µM
same,IC50,P388 [3],3.9 µM
same,IC90,HL-60 [4],27 µM
same,IC50,LoVo [12],26 µM
CCN(CC)CCNc1cc2c(cc1N)c(=O)c1c(O)cc(O)cc1n2CC,IC90,P388 [1],11 µM
same,IC50,B16 [5],10 µM
same,IC50,[6],25 µM
same,IC90,CHO [7],17 µM
same,IC90,LoVo [8],30 µM
same,IC50,CHO [9],8.1 µM
same,IC90,B16 [10],38 µM
same,IC50,HL-60 [2],19 µM
same,IC90,[11],46 µM
same,IC50,P388 [3],4.3 µM
same,IC90,HL-60 [4],46 µM
same,IC50,LoVo [12],19 µM
CCN(CC)CCn1c2cc(Cl)c(N)cc2c(=O)c2c(OC)cc(OC)cc21,IC90,P388 [13],14 µM
same,IC90,HL-60 [15],29 µM
same,IC50,HL-60 [16],8.6 µM
same,IC50,P388 [14],4.3 µM
CCn1c2cc(Cl)ccc2c(=O)c2c(O)cc(O)cc21,IC90,P388 [1],> 100 µM
same,IC50,HL-60 [2],> 100 µM
same,IC50,P388 [3],> 100 µM
same,IC90,HL-60 [4],> 100 µM
COc1cc(O)c2c(=O)c3cc(N)c(N4CCN(C)CC4)cc3n(C)c2c1,IC90,P388 [13],6.8 µM
same,IC90,HL-60 [15],33 µM
same,IC50,HL-60 [16],23 µM
same,IC50,P388 [14],3.4 µM
CCn1c2cc(N3CCN(C)CC3)c(N)cc2c(=O)c2c(O)cc(O)cc21,IC90,P388 [1],13 µM
same,IC50,B16 [5],9.9 µM
same,IC50,[6],11 µM
same,T/C,P388 [17],115%
same,IC90,HL-60 [18],42.6 µM
same,IC90,CHO [7],19 µM
same,IC90,LoVo [8],47 µM
same,IC50,CHO [9],5.8 µM
same,IC90,B16 [10],19 µM
same,IC50,Homo sapiens [19],3.27 µM
same,IC50,HL-60 [2],23 µM
same,IC90,[11],17 µM
same,IC90,Homo sapiens [20],20.3 µM
same,IC50,P388 [3],4.6 µM
same,T/C,P388 [21],132%
same,Ratio,[22],0.5
same,IC50,HL-60 [23],27.7 µM
same,IC90,HL-60 [4],34 µM
same,Ratio,[24],0.1
same,Ratio,[25],0.1
same,IC50,LoVo [12],17 µM
same,T/C,P388 [26],116%
